Screening data as filed in PubChem.
An excerpt weighted towards active compounds, which were near 2.6% of everything screened.
E-selectin induc: E-selectin induction on HUVECs. hit rate 0.37% among 260,000. P16581. HUVEC E-selectin immunofluorescence imaging; normalized: neutral wells 0, TNF-alpha wells 100. AID 686992. activation, % at 7.58 µM;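 active means mean E-selectin-positive cell signal at least 10% of the positive control, reached in at least 60% of replicates, without over 20% cell loss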
Target sequence (P16581 whole entry, looked up): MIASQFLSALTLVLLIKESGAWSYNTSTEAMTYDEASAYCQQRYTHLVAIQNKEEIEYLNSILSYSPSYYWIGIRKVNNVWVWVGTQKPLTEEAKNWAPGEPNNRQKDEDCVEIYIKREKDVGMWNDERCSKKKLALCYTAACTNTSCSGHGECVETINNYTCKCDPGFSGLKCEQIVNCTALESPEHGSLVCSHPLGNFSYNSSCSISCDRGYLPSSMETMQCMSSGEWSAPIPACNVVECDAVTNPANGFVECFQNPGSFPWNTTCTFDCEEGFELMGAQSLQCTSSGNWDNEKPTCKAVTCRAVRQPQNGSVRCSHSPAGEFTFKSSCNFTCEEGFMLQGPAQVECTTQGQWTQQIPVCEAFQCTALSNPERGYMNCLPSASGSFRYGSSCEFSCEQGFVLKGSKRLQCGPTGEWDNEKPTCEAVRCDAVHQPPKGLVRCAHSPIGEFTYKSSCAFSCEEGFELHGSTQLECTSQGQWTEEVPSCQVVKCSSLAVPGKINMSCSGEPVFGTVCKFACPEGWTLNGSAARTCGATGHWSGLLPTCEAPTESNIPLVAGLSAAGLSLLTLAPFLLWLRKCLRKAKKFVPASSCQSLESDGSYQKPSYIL
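assay system = HUVEC, human umbilical vein endothelial cells | input = 3,000 HUVEC seeded per well | medium = EGM-2 growth medium on 0.1% gelatin-coated wells | dosing = one compound dose added by pin transfer | signal = immunofluorescence imaging | read-out basis = % PE-positive cells | control set = TNF-alpha, DMSO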
Ecoli rRNA inh: inhibits bacterial ribosomal RNA function over humanized ribosomes | E. coli WT GFP vs humanized-ribosome RFP mutants, fluorescence, 24 h; active compounds read low; DMSO median 0, no signal -100 | GFP signal change (wild-type ribosome), % (no concentration beside the values) | hit rate 1.6% among 350,000 | AID 720706;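 active means significant combined selectivity score with lowered wild-type GFP, culture density cut under 30%, mutant RFP and density less affected; inactive means any of these conditions unmet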
AF4-AF9 inh: inhibitors of human MLL-AF4/AF9 interaction; AlphaScreen, biotin-AF4 peptide binding to FLAG-AF9; inhibition, % at 10 µM; hit rate 0.47% among 350,000; AID 651704;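 active means every replicate reaching a set inhibition limit, whatever the replicate mean, cut at about 25% in these data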;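 further: 0% = plate neutral control median and 100% = total signal loss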
RAD52 inh: RAD52 (human) annealing inhibition. recombinant RAD52 DNA annealing, FRET fluorescence. P43351. inhibition, % at 18.7 µM. hit rate 0.46% among 360,000;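 active means every replicate showing at least 50% inhibition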
RAD54 inh: RAD54 (human) branch migration inhibition; RAD54 Holliday junction branch migration, FAM/BHQ fluorescence; hit rate 0.14% among 360,000; Q92698; inhibition, % at 10.4 µM;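 active means mean normalized replicate activity at least 40 and at least half of replicates scoring 40 or more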;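 further: 0% = median of neutral control wells and 100% = median of positive control wells; inhibitors cause a drop in the FAM fluorescence signal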
INS-1E GSIS act: GLuc luminescence reporter in INS-1E cells, primary screen for activators of glucose-dependent secretion of insulin; INS-1E GLuc reporter insulin secretion, 2-3 h; hit rate 0.61% among 370,000; activation, % at 16.6 µM; AID 743287;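 active means lowest replicate activation of at least 40%, so every replicate reaches that level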;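 further: 0% = median of neutral control wells and 100% = median of IBMX positive control wells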
* marks the source's active call; other numbers are inactive results.

Results for COc1cccc(NC(=O)N(C)C[C@@H]2Oc3ncc(C#Cc4ccc(F)cc4)cc3C(=O)N([C@H](C)CO)C[C@@H]2C)c1 ?
E-selectin induc: 1; Ecoli rRNA inh: 0; AF4-AF9 inh: -1; RAD52 inh: -22; RAD54 inh: 0; INS-1E GSIS act: -24

How did Cc1ccn2cc(-c3cccc(S(=O)(=O)N4CCCC4)c3)nc2c1 do in these assays?
Ecoli rRNA inh: -25*; AF4-AF9 inh: -2; RAD52 inh: 2; RAD54 inh: 2; INS-1E GSIS act: -3

Results for C[C@H]1CN([C@@H](C)CO)C(=O)c2cc(C3=CCCCC3)cnc2O[C@H]1CN(C)C(=O)c1ccncc1 ?
E-selectin induc: 3; Ecoli rRNA inh: 4; AF4-AF9 inh: -1; RAD52 inh: -6; RAD54 inh: -9; INS-1E GSIS act: 9

What do the screens show for `C[C@@H]1CN([C@@H](C)CO)C(=O)Cc2cc(NS(=O)(=O)c3ccc(F)cc3)ccc2O[C@H]1CN(C)Cc1ccc(C(=O)O)cc1`?
E-selectin induc: 0; Ecoli rRNA inh: -1; AF4-AF9 inh: -4; RAD52 inh: 5; INS-1E GSIS act: 3

Results for COc1cc(/C=C2\SC(=S)N(C(C(=O)O)c3ccccc3)C2=O)ccc1O (stereo unspecified) ?
Ecoli rRNA inh: -36; AF4-AF9 inh: 5; RAD52 inh: inactive; RAD54 inh: -184; INS-1E GSIS act: -12

What do the screens show for `CC(C)NC(=O)N(C)C[C@H]1Oc2ccc(NC(=O)CCC(F)(F)F)cc2CC(=O)N([C@H](C)CO)C[C@H]1C`?
E-selectin induc: 20; Ecoli rRNA inh: 7; AF4-AF9 inh: -4; RAD52 inh: -3; RAD54 inh: -1; INS-1E GSIS act: 12

How did Cc1ccc(C)c(NC(=O)CSc2n[nH]c(-c3ccncc3)n2)c1 do in these assays?
RAD54 inh: -7; INS-1E GSIS act: -3

How did CNC(=O)Nc1ccc2nc(C)oc2c1 do in these assays?
E-selectin induc: 0; Ecoli rRNA inh: 4; AF4-AF9 inh: -6; RAD52 inh: -3; RAD54 inh: -1

How did Cc1c(C(=O)N(Cc2ccc(F)cc2)C2CCS(=O)(=O)C2)oc2ccccc12 (stereo unspecified) do in these assays?
Ecoli rRNA inh: -23*; AF4-AF9 inh: -3; RAD52 inh: -8; RAD54 inh: -4; INS-1E GSIS act: 10

What do the screens show for `O=C(C1CCCC1)N1CC[C@@H]2[C@H](CO)Nc3ccc(C#Cc4ccc(F)cc4)cc3[C@@H]21`?
E-selectin induc: 54*; Ecoli rRNA inh: -1; AF4-AF9 inh: 7; RAD52 inh: -30; INS-1E GSIS act: -4

Results for CC(=O)N1[C@@H]2c3cccc(=O)n3C[C@H]1[C@H](CO)[C@H]2C(=O)NCC1CCCCC1 ?
E-selectin induc: 0; Ecoli rRNA inh: 2; AF4-AF9 inh: 0; RAD52 inh: 63*; RAD54 inh: 14; INS-1E GSIS act: 13

How did COCC(=O)N1[C@@H]2c3ccc(-c4ccccc4)c(=O)n3C[C@@H]2[C@@H](CO)[C@@H]1C(=O)Nc1ccccc1 do in these assays?
E-selectin induc: 1; Ecoli rRNA inh: 1; AF4-AF9 inh: -1; RAD52 inh: -17; RAD54 inh: 2; INS-1E GSIS act: 5

Results for CCOc1cc(/C=C2/NC(=S)NC2=O)ccc1OCc1ccc([N+](=O)[O-])cc1 ?
RAD54 inh: -3; INS-1E GSIS act: 58*

How did S=C(NCCN1CCOCC1)Nc1ccc(-c2nc3ccccc3[nH]2)cc1 do in these assays?
E-selectin induc: 2; Ecoli rRNA inh: -24*; AF4-AF9 inh: 0; RAD52 inh: -23; INS-1E GSIS act: 3

Results for C[C@H](CO)N1C[C@H](C)[C@H](CN(C)S(=O)(=O)c2cccs2)Oc2ncc(-c3ccc(F)cc3)cc2C1=O ?
E-selectin induc: 0; Ecoli rRNA inh: 3; AF4-AF9 inh: 0; RAD52 inh: -4; RAD54 inh: 0; INS-1E GSIS act: -7

Results for Cc1cccc(Nc2c(F)c(F)c(F)c(F)c2C(=O)O)c1 ?
Ecoli rRNA inh: -30*; AF4-AF9 inh: 1; RAD52 inh: -20; INS-1E GSIS act: -8

What do the screens show for `CC(C)C#Cc1ccc([C@H]2[C@H]3CN(C(=O)c4ccccn4)CC(=O)N3[C@H]2CO)cc1`?
E-selectin induc: 0; Ecoli rRNA inh: 2; AF4-AF9 inh: -1; RAD52 inh: 2; INS-1E GSIS act: -12

How did CO[C@H]1CN(C)C(=O)c2cc(NC(=O)NC(C)C)ccc2OC[C@@H](C)NC[C@H]1C do in these assays?
E-selectin induc: 0; Ecoli rRNA inh: 0; RAD54 inh: -15; INS-1E GSIS act: 14

Results for C[C@@H]1CN([C@@H](C)CO)S(=O)(=O)c2ccc(-c3ccccc3F)cc2O[C@H]1CN(C)C(=O)C1CC1 ?
E-selectin induc: 0; Ecoli rRNA inh: -1; AF4-AF9 inh: 1; RAD52 inh: 6; RAD54 inh: 2; INS-1E GSIS act: -16

What do the screens show for `Cc1ccccc1S(=O)(=O)N1CCCCN2[C@H](CO)[C@H](c3ccc(-c4ccccc4)cc3)[C@@H]2C1`?
AF4-AF9 inh: -5; RAD52 inh: 28; RAD54 inh: 3

Results for C[C@H](CO)N1C[C@H](C)[C@@H](CN(C)CC2CCCCC2)Oc2c(NC(=O)Nc3ccc(C(F)(F)F)cc3)cccc2C1=O ?
E-selectin induc: 0; Ecoli rRNA inh: 5; AF4-AF9 inh: 1; RAD52 inh: 12; RAD54 inh: -3; INS-1E GSIS act: -4

What do the screens show for `COc1ccc(OC)c(NC(=O)Nc2c(O)ccc3ccccc23)c1`?
E-selectin induc: 0; Ecoli rRNA inh: -27*; AF4-AF9 inh: 5; RAD52 inh: -3; RAD54 inh: 4

Results for COc1ccc2c3c([nH]c2c1)[C@@H](CO)N(C(C)=O)CC31CN(S(=O)(=O)c2ccccc2)C1 ?
E-selectin induc: 0; Ecoli rRNA inh: -7; AF4-AF9 inh: 0; RAD52 inh: 3; INS-1E GSIS act: -5

What do the screens show for `Oc1ccc2c(c1)OCC1(O)Cc3cc(O)c(O)cc3C21` (stereo unspecified)?
AF4-AF9 inh: 26*; RAD52 inh: -24; RAD54 inh: -16; INS-1E GSIS act: 0

What do the screens show for `CC(=O)c1c(NCc2ccccc2)nc(=O)n(-c2ccccc2)c1C`?
RAD54 inh: 8

How did Clc1ccc(-c2csc(N/N=C\c3cccnc3)n2)cc1 do in these assays?
E-selectin induc: 0; Ecoli rRNA inh: -21*; AF4-AF9 inh: 3; RAD52 inh: -17

How did CN1C(=O)C(N=Nc2ccc([N+](=O)[O-])cc2)SC1=S (stereo unspecified) do in these assays?
Ecoli rRNA inh: -19; AF4-AF9 inh: 44*; RAD52 inh: -24; RAD54 inh: -7

Results for O=C(NC1CCN(C(=O)N2c3ccccc3Sc3ccccc32)CC1)c1ccccc1F ?
Ecoli rRNA inh: -20*; AF4-AF9 inh: 8; RAD52 inh: -17; RAD54 inh: -4; INS-1E GSIS act: -9

Results for CCC(=O)N1CCN(c2ccnc3cc(Cl)ccc23)CC1 ?
Ecoli rRNA inh: -8; RAD52 inh: 3; INS-1E GSIS act: 30

How did COc1ccc(/C=N/NC(=O)c2nnn(-c3nonc3N)c2CN(C)c2ccccc2)cc1 do in these assays?
Ecoli rRNA inh: -2; AF4-AF9 inh: 0; RAD52 inh: -5; RAD54 inh: -1; INS-1E GSIS act: 16
